# Experimental data from different studies.
# Each line is one published result; the experiments were not run side by side.
# Target: Proto-oncogene tyrosine-protein kinase ROS (ROS1, Homo sapiens, UniProt P08922)
Compound,read-out,method,tested at,remaining binding
O=C(Nc1cccnn1)N1CCC(=Cc2cccc(Oc3ccc(C(F)(F)F)cn3)c2)CC1,cell-free assay,competition with immobilised ligand,1 µM,80%
N[C@H]1CCN(c2nccc(-c3cnn4ncccc34)n2)C1,binding,,1 µM,85%
CC(C)(O)c1cncc(-c2nc3ccc(F)cc3n2C2CC2)c1,cell-free assay,competition with immobilised ligand,1 µM,100%
C=CC(=O)N1CCC(C(=O)NCC(=O)N2CCN(c3nc(-c4cnc(N)nc4C(F)F)nc(N4CCOCC4)n3)CC2)CC1,binding,competition with immobilised ligand,1 µM,87%
CO[C@H]1CC[C@H](CNc2ccc(S(=O)(=O)NC(=O)c3ccc(N4CCN(CC5=C(c6ccc(Cl)cc6)CC(C)(C)CC5)CC4)cc3Oc3cnc4[nH]ccc4c3)cc2[N+](=O)[O-])CC1,cell-free assay,competition with immobilised ligand,1 µM,72%
COc1ccnn2ncc(-c3ccnc(N(C)C)n3)c12,binding,,1 µM,100%
O=C(NCCCN1CCOCC1)c1ccc(Nc2nccc(-c3cc4ccccc4s3)n2)cc1,binding,competition with immobilised ligand,1 µM,53%
N#CC1(c2ccccn2)CCN(Cc2cc(C(=O)N3CCCC3)c(=O)n3ccccc23)CC1,cell-free assay,competition with immobilised ligand,1 µM,97%
COc1cnc(Nc2cccc(S(N)(=O)=O)c2)nc1N1CCN(c2ccccc2)CC1,binding,competition with immobilised ligand,1 µM,99%
C[C@H]1CCN(c2nccc(-c3cnn4ncccc34)n2)C1,binding,,1 µM,91%
C[C@@H](c1ccc(-n2cnc3c(N)ncnc32)cc1)N1CCc2nn(C)c(Cc3ccccc3)c2C1=O,binding,competition with immobilised ligand,0.1 µM,100%
CN(C)c1nccc(-c2cnc3ncccn23)n1,binding,,1 µM,71%
COc1cnc(Nc2cccc(S(N)(=O)=O)c2)nc1N1CCN(c2ccccc2)C(=O)C1,binding,competition with immobilised ligand,1 µM,100%
CN(C)c1nccc(-c2cnn3ncccc23)n1,binding,,1 µM,100%
O=C(NCCCN1CCOCC1)c1ccc(Nc2ncc(Cl)c(-c3ccc(Cl)s3)n2)cc1,binding,competition with immobilised ligand,1 µM,47%
CC1=C(C#N)[C@@H](c2ccc3[nH]nc(C)c3c2)C(C#N)=C(c2ccc(Cl)cc2)N1,cell-free assay,competition with immobilised ligand,1 µM,100%
O=C(Nc1c[nH]nc1C(=O)NC1CCNCC1)c1cc(F)cc(F)c1,binding,competition with immobilised ligand,1 µM,100%
O=C(c1ccc(Nc2ncc(Cl)c(-c3cc4ccccc4s3)n2)cc1)N1CCC(N2CCCC2)CC1,binding,competition with immobilised ligand,1 µM,31%
CC1CCCN1c1nccc(-c2cnn3ncccc23)n1 (stereo not shown),binding,,1 µM,100%
FC(F)(F)Oc1cccc(-c2cnc3ccc(-c4ccncc4)nn23)c1,binding,competition with immobilised ligand,5 µM,81%
CN(CCCC(F)(F)F)c1nccc(-c2cnn3ncccc23)n1,binding,,1 µM,79%
O=C(Nc1cccnn1)N1CC(C/C=C/c2cncc(Oc3ccc(C(F)(F)F)cn3)n2)C1,cell-free assay,competition with immobilised ligand,1 µM,100%
